Assay results published in ChEMBL document CHEMBL1142158, “Antibacterial activity and mechanism of action of a novel anilinouracil-fluoroquinolone hybrid compound” (Antimicrob Agents Chemother, 2007).
Converted amounts (≈) assume the structure as drawn. The source made the active and inactive calls. The calls are words filed in the database; no cut-off is given here.

How the values were obtained:
[1] = Therapeutic index, CC50 for MRC5 cells/MIC for Staphylococcus aureus Smith; type: cell-based; conditions: human
[2] = tested on: Streptococcus pneumoniae; assay: Antibacterial activity against penicillin-resistant Streptococcus pneumoniae 700673; type: functional
How it was run: (§1)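 Streptococci tested by CLSI broth microdilution in Mueller-Hinton broth with 5% defibrinated horse blood, log-phase inoculum at 1 x 10^5 CFU/ml. Incubated 37°C with shaking, 16 to 20 h, in 5% humidified CO2. Compounds at 1% DMSO final. MIC is the lowest concentration without growth by OD600. Quadruplicate; highest MIC reported.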

[3] = tested on: Staphylococcus aureus; assay: Antibacterial activity against HB-EMAU-resistant and ciprofloxacin-resistant Staphylococcus aureus Smith; type: functional
How it was run: (§2)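 Broth microdilution per CLSI with modified incubation. Log-phase cultures in cation-adjusted Mueller-Hinton broth, seeded at 1 x 10^5 CFU/ml. Compounds from DMSO stocks, 1% DMSO final. Incubated 37°C, 16 to 20 h, shaken. Growth read as OD600. MIC is the lowest concentration with no apparent growth. Run in quadruplicate; highest value reported.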

[4] = tested on: Bacillus cereus; assay: Antibacterial activity against Bacillus cereus 4342; type: functional
[5] = tested on: Enterococcus faecalis; assay: Antibacterial activity against vancomycin-resistant Enterococcus faecalis 51299; type: functional; how it was run: as §2
[6] = tested on: Stenotrophomonas maltophilia; assay: Antibacterial activity against Stenotrophomonas maltophilia 13637; type: functional
[7] = tested on: Enterococcus faecalis; assay: Antibacterial activity against Enterococcus faecalis 29212; type: functional; how it was run: as §2
[8] = tested on: Staphylococcus aureus; assay: Antibacterial activity against methicillin-resistant Staphylococcus aureus 1123; type: functional; how it was run: as §2
[9] = tested on: Enterococcus faecium; assay: Antibacterial activity against vancomycin-resistant Enterococcus faecium B42762; type: functional; how it was run: as §2
[10] = tested on: Streptococcus pneumoniae; assay: Antibacterial activity against penicillin-resistant Streptococcus pneumoniae 700677; type: functional; how it was run: as §1
[11] = tested on: Pseudomonas aeruginosa; assay: Antibacterial activity against Pseudomonas aeruginosa 27853; type: functional
[12] = tested on: Staphylococcus aureus; assay: Antibacterial activity against Staphylococcus aureus Smith 13709; type: functional; how it was run: as §2
[13] = tested on: Enterococcus faecium; assay: Antibacterial activity against vancomycin and linezolid-resistant Enterococcus faecium F118; type: functional; how it was run: as §2
[14] = Inhibition of Bacillus subtilis gyrase
[15] = tested on: Streptococcus pneumoniae; assay: Antibacterial activity against penicillin-resistant Streptococcus pneumoniae 700671; type: functional; how it was run: as §1
[16] = tested on: Bacillus thuringiensis; assay: Antibacterial activity against Bacillus thuringiensis 33679; type: functional
[17] = tested on: Escherichia coli; assay: Antibacterial activity against Escherichia coli J53; type: functional
[18] = Inhibition of Bacillus subtilis topoisomerase 4
[19] = tested on: Staphylococcus aureus; assay: Antibacterial activity against methicillin-resistant Staphylococcus aureus B42876; type: functional; how it was run: as §2
[20] = tested on: Enterococcus faecium; assay: Antibacterial activity against Enterococcus faecium 19434; type: functional; how it was run: as §2
[21] = tested on: Staphylococcus aureus; assay: Antibacterial activity against Staphylococcus aureus 1081; type: functional; how it was run: as §2
[22] = tested on: Streptococcus pyogenes; assay: Antibacterial activity against Streptococcus pyogenes 12344; type: functional
[23] = tested on: Staphylococcus aureus; assay: Antibacterial activity against Staphylococcus aureus Smith in presence of 10% FCS; type: functional
[24] = tested on: Escherichia coli; assay: Antibacterial activity against ciprofloxacin-resistant Escherichia coli XL1-Blue; type: functional; how it was run: as §2
[25] = tested on: Enterococcus faecalis; assay: Antibacterial activity against vancomycin-resistant Enterococcus faecalis 700802; type: functional; how it was run: as §2
[26] = tested on: Enterococcus faecium; assay: Antibacterial activity against vancomycin-resistant Enterococcus faecium 1644; type: functional; how it was run: as §2
[27] = tested on: Bacillus cereus; assay: Antibacterial activity against Bacillus cereus 6464; type: functional
[28] = tested on: Staphylococcus aureus; assay: Antibacterial activity against ciprofloxacin-resistant Staphylococcus aureus Smith; type: functional; how it was run: as §2
[29] = tested on: Streptococcus pneumoniae; assay: Antibacterial activity against penicillin-resistant Streptococcus pneumoniae 700670; type: functional; how it was run: as §1
[30] = tested on: Staphylococcus aureus; assay: Antibacterial activity against mupirocin-resistant Staphylococcus aureus 777; type: functional; how it was run: as §2
[31] = tested on: Staphylococcus aureus; assay: Antibacterial activity against HB-EMAU-resistant Staphylococcus aureus Smith; type: functional; how it was run: as §2
[32] = tested on: Bacillus subtilis; assay: Inhibition of DNA synthesis in Bacillus subtilis BD54; type: functional, organism-based
How it was run: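 B. subtilis BD54 grown to log phase in C plus 50 medium; compound in DMSO added with [8-3H]adenine at time zero, at 5x or 1x MIC; samples over time. DNA = alkali-insensitive TCA-insoluble label; RNA = total TCA-insoluble minus DNA. Effect judged against diluent-control incorporation.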

[33] = tested on: Enterococcus faecalis; assay: Antibacterial activity against vancomycin-resistant Enterococcus faecalis 51575; type: functional; how it was run: as §2
[34] = tested on: Staphylococcus aureus; assay: Antibacterial activity against methicillin-resistant Staphylococcus aureus 1132; type: functional; how it was run: as §2
[35] = tested on: Staphylococcus aureus; assay: Antibacterial activity against methicillin-resistant Staphylococcus aureus 1094; type: functional; how it was run: as §2
[36] = tested on: Staphylococcus aureus; assay: Antibacterial activity against Staphylococcus aureus 25923; type: functional; how it was run: as §2
[37] = tested on: Klebsiella pneumoniae; assay: Antibacterial activity against Klebsiella pneumoniae 5657; type: functional
[38] = tested on: Staphylococcus aureus; assay: Antibacterial activity against mupirocin-sensitive Staphylococcus aureus 2529; type: functional
[39] = Cytotoxicity against human MRC5 cells; type: cell-based
How it was run: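 MRC-5 human diploid fibroblasts, 4 x 10^3 cells per well, exposed to compound from DMSO stock (final 1%) in minimal essential medium with 10% fetal calf serum for 72 h at 37°C beside a DMSO-only control.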

[40] = tested on: Streptococcus pneumoniae; assay: Antibacterial activity against Streptococcus pneumoniae 49619; type: functional; how it was run: as §1
[41] = tested on: Streptococcus pneumoniae; assay: Antibacterial activity against penicillin-resistant Streptococcus pneumoniae 700674; type: functional; how it was run: as §1
[42] = tested on: Bacillus thuringiensis; assay: Antibacterial activity against Bacillus thuringiensis 10792; type: functional
[43] = tested on: Bacillus anthracis; assay: Antibacterial activity against Bacillus anthracis Sterne; type: functional
[44] = tested on: Bacillus subtilis; assay: Antibacterial activity against Bacillus subtilis BD54; type: functional

## CC1CN(c2c(F)cc3c(=O)c(C(=O)O)cn(C4CC4)c3c2F)CCN1 (centres undefined)
[1]
  selectivity ratio: > 1000
[2]
  MIC: 0.156 µg/mL (≈ 0.429 µM)
[3]
  MIC: 5 µg/mL (≈ 13.8 µM)
[4]
  MIC: 0.078 µg/mL (≈ 0.215 µM)
[5]
  MIC: 0.313 µg/mL (≈ 0.861 µM)
[6]
  MIC: 0.078 µg/mL (≈ 0.215 µM)
[7]
  MIC: 0.313 µg/mL (≈ 0.861 µM)
[8]
  MIC: 20 µg/mL (≈ 55 µM)
[9]
  MIC: 40 µg/mL (≈ 110 µM)
[10]
  MIC: 0.625 µg/mL (≈ 1.72 µM)
[11]
  MIC: 0.313 µg/mL (≈ 0.861 µM)
[12]
  MIC: 0.078 µg/mL (≈ 0.215 µM)
[13]
  MIC: 80 µg/mL (≈ 220 µM)
[14]
  IC50: 5.6 µM
[15]
  MIC: 0.313 µg/mL (≈ 0.861 µM)
[16]
  MIC: 0.078 µg/mL (≈ 0.215 µM)
[17]
  MIC: 0.01 µg/mL (≈ 0.0275 µM)
[18]
  IC50: 4.2 µM
[19]
  MIC: 80 µg/mL (≈ 220 µM)
[20]
  MIC: 10 µg/mL (≈ 27.5 µM)
[21]
  MIC: 10 µg/mL (≈ 27.5 µM)
[22]
  MIC: 0.156 µg/mL (≈ 0.429 µM)
[23]
  MIC: 0.078 µg/mL
[24]
  MIC: 40 µg/mL (≈ 110 µM)
[25]
  MIC: 0.313 µg/mL (≈ 0.861 µM)
[26]
  MIC: 40 µg/mL (≈ 110 µM)
[27]
  MIC: 0.078 µg/mL (≈ 0.215 µM)
[28]
  MIC: 5 µg/mL (≈ 13.8 µM)
[29]
  MIC: 0.313 µg/mL (≈ 0.861 µM)
[30]
  MIC: 40 µg/mL (≈ 110 µM)
[31]
  MIC: 0.078 µg/mL (≈ 0.215 µM)
[32]
  Activity: Active
[33]
  MIC: 0.313 µg/mL (≈ 0.861 µM)
[34]
  MIC: 0.156 µg/mL (≈ 0.429 µM)
[35]
  MIC: 20 µg/mL (≈ 55 µM)
[36]
  MIC: 0.156 µg/mL (≈ 0.429 µM)
[37]
  MIC: 0.156 µg/mL (≈ 0.429 µM)
[38]
  MIC: 80 µg/mL (≈ 220 µM)
[39]
  CC50: > 80 µg/mL
[40]
  MIC: 0.313 µg/mL (≈ 0.861 µM)
[41]
  MIC: 0.625 µg/mL (≈ 1.72 µM)
[42]
  MIC: 0.156 µg/mL (≈ 0.429 µM)
[43]
  MIC: 0.039 µg/mL (≈ 0.107 µM)
[44]
  MIC: 0.039 µg/mL (≈ 0.107 µM)
